Experiments:
human red blood cells [1] = assay: micro-RNA mir-16 release from red blood cells; format: cell-based; settings: pH 5.4; 5 μM peptide, human RBCs, 37 °C, mir-16 by stem-loop qPCR on supernatant
human red blood cells [2] = assay: ATP release from red blood cells; format: cell-based; settings: 5 μM peptide, human RBCs, 37 °C, ATPLite kit on supernatant
[3] = Size-exclusion chromatography, association state in aqueous buffer; format: physicochemical; settings: for apparent molecular weight, SEC: 150 mM NaCl, Superdex 75, 25 °C, 100 μM peptide
[4] = Sedimentation equilibrium analytical ultracentrifugation in aqueous buffer; format: physicochemical; settings: for apparent MW, AUC single-species fit: 150 mM NaCl, 25 °C, 35-50 krpm, global fit; for apparent MW, AUC single-species fit / aggregation state (apparent MW/peptide MW), AUC / –log(Kdissociation), monomer–hexamer equilibrium, AUC: 100 μM peptide; for –log(Kdissociation), monomer–hexamer equilibrium, AUC: error = SD of fit
[5] = AUC self-association in C-14 betaine micelles; format: physicochemical; settings: 8 mM C-14 betaine, pH 7.4 and 5.5, peptide/betaine 1:50, 1:100, 1:200
How it was run: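 Sedimentation equilibrium run at 25 °C at 35, 40, 45 and 50 krpm. Test compound was dissolved in C-14 betaine micelles in 150 mM NaCl and 50 mM sodium phosphate. D2O was added to match micelle density: 17% at pH 7.4 and 22% at pH 5.5. Data were fitted by single-species and monomer–trimer equilibrium models.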

[6] = Circular dichroism thermal denaturation; format: physicochemical; settings: for [PSPF-EKG] at 50% folded and 300 K: calculated from the CD fit; for Tm of thermal denaturation by CD: reference concentration 4 μM

| Substance | % miRNA at 5 μM, RBC lysis assay (human red blood cells [1]) | % ATP at 5 μM, RBC lysis assay (human red blood cells [2]; pH 5.4) | % ATP at 5 μM, RBC lysis assay (human red blood cells [2]; pH 7.5) | also measured |
| --- | --- | --- | --- | --- |
| WSDLAQG LSDLAQG LSDLAQG LSDLAQG [PSPF-DQG] | 0.16 % relative to Triton X-100 controls | 8.61 % relative to Triton X-100 controls | 3.21 % relative to Triton X-100 controls | – |
| WSHLAQG LSHLAQG LSHLAQG LSHLAQG [PSPF-HQG] | 0.64 % relative to Triton X-100 controls | – | 5.69 % relative to Triton X-100 controls | – |
| WSHLAKA LSHLAKA LSHLAKA LSHLAKA [PSPF-HKA] | 0.02 % relative to Triton X-100 controls | 5.7 % relative to Triton X-100 controls | 0.93 % relative to Triton X-100 controls | – |
| WSELAQG LSELAQG LSELAQG LSELAQG [PSPF-EQG] | 2.64 % relative to Triton X-100 controls | 9.52 % relative to Triton X-100 controls | 3.36 % relative to Triton X-100 controls | – |
| WSHLAKG LSHLAKG LSHLAKG LSHLAKG [PSPF-HKG] | 0.44 % relative to Triton X-100 controls | – | 32.1 % relative to Triton X-100 controls | – |
| WSELAQA LSELAQA LSELAQA LSELAQA [PSPF-EQA] | 0.02 % relative to Triton X-100 controls | 3.61 % relative to Triton X-100 controls | 3.69 % relative to Triton X-100 controls | – |
| WSDLAKG LSDLAKG LSDLAKG LSDLAKG [PSPF-DKG] | 7.47 % relative to Triton X-100 controls | 24.1 % relative to Triton X-100 controls | 7.54 % relative to Triton X-100 controls | aggregation state n (apparent MW fold over single peptide MW), SEC ([3]; pH 5.5): only a poorly defined peak; apparent MW, AUC single-species fit ([4]; pH 5.5, 50 mM MES): 24 000 Da; association state n suggested by AUC single-species fitting ([4]; pH 7.4): 6; apparent MW, AUC single-species fit ([4]; pH 7.4, 50 mM Tris): 17 000 Da; aggregation state (apparent MW/peptide MW), AUC ([4]; pH 7.4): 6.0; –log(Kdissociation), monomer–hexamer equilibrium, AUC ([4]; pH 7.4): 28.7 ± 0.4 |
| WSHLAQA LSHLAQA LSHLAQA LSHLAQA [PSPF-HQA] | 1.43 % relative to Triton X-100 controls | – | 6.17 % relative to Triton X-100 controls | – |
| WSDLAQA LSDLAQA LSDLAQA LSDLAQA [PSPF-DQA] | – | – | 3.81 % relative to Triton X-100 controls | – |
| WSELAKA LSELAKA LSELAKA LSELAKA [PSPF-EKA] | 0.21 % relative to Triton X-100 controls | 3.66 % relative to Triton X-100 controls | 2.02 % relative to Triton X-100 controls | – |
| WSDLAKA LSDLAKA LSDLAKA LSDLAKA [PSPF-DKA] | 0.79 % relative to Triton X-100 controls | 5.79 % relative to Triton X-100 controls | 4.64 % relative to Triton X-100 controls | – |
| WSELAKG LSELAKG LSELAKG LSELAKG [PSPF-EKG] | – | 27.3 % relative to Triton X-100 controls | 3.38 % relative to Triton X-100 controls | self-association in detergent micelles [5]: weakly associates in detergent micelles; apparent molecular weight, SEC ([3]; pH 5.5, 50 mM MES): 15 000 Da; apparent molecular weight, SEC ([3]; pH 7.4, 50 mM Tris): 19 000 Da; decrease of Tm from pH 7.4 to pH 5.5 ([6]; CD thermal denaturation): 5.6 K; [PSPF-EKG] at 50% folded and 300 K ([6]; pH 5.5): 0.31 µM; Tm of thermal denaturation by CD ([6]; pH 5.5): 333.4 ± 0.1 K; [PSPF-EKG] at 50% folded and 300 K ([6]; pH 7.4): 0.14 µM; Tm of thermal denaturation by CD ([6]; pH 7.4): 339.0 ± 0.1 K; increase of free energy of the helical bundle as pH decreases from 7.4 to 5.5 ([4]; AUC): 0.7 kcal/mol peptide; association state n suggested by AUC single-species fitting ([4]; pH 5.5): 6; apparent MW, AUC single-species fit ([4]; pH 5.5, 50 mM MES): 16 000 Da; aggregation state (apparent MW/peptide MW), AUC ([4]; pH 5.5): 5.5; –log(Kdissociation), monomer–hexamer equilibrium, AUC ([4]; pH 5.5): 24.8 ± 0.1; association state n suggested by AUC single-species fitting ([4]; pH 7.4): 6; apparent MW, AUC single-species fit ([4]; pH 7.4, 50 mM Tris): 18 000 Da; aggregation state (apparent MW/peptide MW), AUC ([4]; pH 7.4): 6.2; –log(Kdissociation), monomer–hexamer equilibrium, AUC ([4]; pH 7.4): 28.0 ± 0.4 |

From paper PMC4843813 (ACS chemical biology, 2015)
